Measurements taken from ChEMBL document CHEMBL4049434, “Radiolabeled Dibenzodiazepinone-Type Antagonists Give Evidence of Dualsteric Binding at the M2 Muscarinic Acetylcholine Receptor” (J Med Chem, 2017).
Activity calls are given as the source filed them. The rule behind the calls is not given here.

What was measured:
[1] = molecular target: T1, Muscarinic acetylcholine receptor M2 (Homo sapiens) (UniProt P08172); assay: (§1) Displacement of [3H]NMS from human muscarinic acetylcholine receptor M2 expressed in CHOK9 cells after 3 hrs by liquid scintillation counting assay; format: cell-based
T1 sequence (whole entry): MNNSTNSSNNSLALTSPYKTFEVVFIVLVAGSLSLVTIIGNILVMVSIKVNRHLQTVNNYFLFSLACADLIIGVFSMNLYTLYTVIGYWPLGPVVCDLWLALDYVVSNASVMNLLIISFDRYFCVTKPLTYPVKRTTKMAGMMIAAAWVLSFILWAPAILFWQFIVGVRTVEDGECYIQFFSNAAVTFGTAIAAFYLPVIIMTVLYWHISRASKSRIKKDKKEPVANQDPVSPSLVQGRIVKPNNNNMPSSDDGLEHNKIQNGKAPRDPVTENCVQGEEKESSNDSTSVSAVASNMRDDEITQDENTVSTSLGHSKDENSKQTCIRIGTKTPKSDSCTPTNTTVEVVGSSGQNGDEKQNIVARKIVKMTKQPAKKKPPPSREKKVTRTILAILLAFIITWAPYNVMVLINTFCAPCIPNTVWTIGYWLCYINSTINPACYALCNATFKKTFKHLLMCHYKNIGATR

[2] = molecular target: T1, Muscarinic acetylcholine receptor M2 (Homo sapiens); assay: Binding affinity to human muscarinic acetylcholine receptor M2 expressed in live adherent CHOK9 cells at Kd in presence of 500-fold excess atropine after 2 hrs by liquid scintillation counting assay relative to control; format: cell-based; details: tested as the 3H-labelled form
How it was run: (§2)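 Live adherent CHO-hM2 cells in L15 medium with 1% BSA, 23 ± 1 °C, 2 h incubation. Competition at 2 nM radioligand; additional 4, 8, 15 and 30 nM in W84 experiments. […] Saturation data fitted one-site; competition by four-parameter logistic fits; at least three experiments in triplicate.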

[3] = molecular target: T2, Muscarinic acetylcholine receptor M4 (Homo sapiens, UniProt P08173); assay: Displacement of [3H]NMS from human muscarinic acetylcholine receptor M4 expressed in CHOK9 cells after 3 hrs by liquid scintillation counting assay; format: cell-based
T2 sequence (P08173 whole entry): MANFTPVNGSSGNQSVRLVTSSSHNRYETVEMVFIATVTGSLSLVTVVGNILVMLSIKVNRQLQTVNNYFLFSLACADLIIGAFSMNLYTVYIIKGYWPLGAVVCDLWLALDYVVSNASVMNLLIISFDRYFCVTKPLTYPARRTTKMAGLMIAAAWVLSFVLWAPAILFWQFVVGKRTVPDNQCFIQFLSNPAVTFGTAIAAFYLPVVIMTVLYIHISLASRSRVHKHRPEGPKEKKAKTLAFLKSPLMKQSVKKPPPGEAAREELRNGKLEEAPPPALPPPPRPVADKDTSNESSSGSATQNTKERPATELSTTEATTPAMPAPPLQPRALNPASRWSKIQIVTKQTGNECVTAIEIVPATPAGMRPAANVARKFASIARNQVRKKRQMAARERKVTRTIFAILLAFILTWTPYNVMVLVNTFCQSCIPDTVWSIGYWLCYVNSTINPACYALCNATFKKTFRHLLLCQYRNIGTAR

[4] = molecular target: T1, Muscarinic acetylcholine receptor M2 (Homo sapiens); assay: Binding affinity to human muscarinic acetylcholine receptor M2 expressed in CHOK9 cell homogenate after 2 hrs by liquid scintillation counting assay; details: tested as the 3H-labelled form
How it was run: (§3)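 CHO-hM2 cell homogenates (25–30 μg protein/well) in L15 medium with 1% BSA, 23 ± 1 °C, 2 h with tritiated dimeric radioligand. Competition used 0.5 nM radioligand; additional 0.4, 1, 2 and 4 nM in W84 experiments. […] Four-parameter logistic fits; at least three experiments in triplicate.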

[5] = molecular target: T3, Muscarinic acetylcholine receptor M5 (Homo sapiens, UniProt P08912); assay: Displacement of [3H]NMS from human muscarinic acetylcholine receptor M5 expressed in CHOK9 cells after 3 hrs by liquid scintillation counting assay; format: cell-based
T3 sequence (P08912 whole entry): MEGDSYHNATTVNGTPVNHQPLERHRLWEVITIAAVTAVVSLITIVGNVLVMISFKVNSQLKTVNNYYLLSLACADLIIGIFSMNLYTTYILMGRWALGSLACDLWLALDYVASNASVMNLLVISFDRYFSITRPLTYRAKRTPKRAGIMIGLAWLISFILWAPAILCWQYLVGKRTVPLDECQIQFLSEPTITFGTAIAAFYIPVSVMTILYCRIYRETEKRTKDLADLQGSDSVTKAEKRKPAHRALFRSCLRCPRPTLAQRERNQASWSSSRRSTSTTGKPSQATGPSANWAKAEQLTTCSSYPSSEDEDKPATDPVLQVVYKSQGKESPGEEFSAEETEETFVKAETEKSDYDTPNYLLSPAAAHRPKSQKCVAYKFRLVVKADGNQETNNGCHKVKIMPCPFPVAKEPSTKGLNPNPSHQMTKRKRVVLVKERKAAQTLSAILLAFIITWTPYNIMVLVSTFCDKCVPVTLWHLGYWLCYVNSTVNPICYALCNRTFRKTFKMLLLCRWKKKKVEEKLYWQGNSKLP

[6] = molecular target: T4, Muscarinic acetylcholine receptor M1 (Homo sapiens, UniProt P11229); assay: Displacement of [3H]NMS from human muscarinic acetylcholine receptor M1 expressed in CHOK9 cells after 3 hrs by liquid scintillation counting assay; format: cell-based
T4 sequence (P11229 whole entry): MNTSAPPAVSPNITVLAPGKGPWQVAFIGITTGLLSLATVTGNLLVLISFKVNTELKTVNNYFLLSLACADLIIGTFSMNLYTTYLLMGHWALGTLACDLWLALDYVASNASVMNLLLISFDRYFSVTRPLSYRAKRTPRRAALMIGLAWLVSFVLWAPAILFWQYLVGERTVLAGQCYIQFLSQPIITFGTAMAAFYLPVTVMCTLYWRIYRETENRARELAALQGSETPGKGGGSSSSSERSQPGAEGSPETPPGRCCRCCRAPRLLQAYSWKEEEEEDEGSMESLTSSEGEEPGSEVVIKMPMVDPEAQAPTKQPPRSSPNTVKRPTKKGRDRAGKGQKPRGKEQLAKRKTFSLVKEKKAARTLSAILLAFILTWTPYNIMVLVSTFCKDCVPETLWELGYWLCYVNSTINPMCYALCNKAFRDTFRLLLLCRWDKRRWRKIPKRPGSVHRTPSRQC

[7] = molecular target: Muscarinic acetylcholine receptor M3 (Homo sapiens, UniProt P20309); assay: Displacement of [3H]NMS from human muscarinic acetylcholine receptor M3 expressed in CHOK9 cells after 3 hrs by liquid scintillation counting assay; format: cell-based
[8] = molecular target: T5, Muscarinic acetylcholine receptor M2 (Homo sapiens, UniProt P08172); assay: as §1; format: cell-based; details: read-out: pKi (converted)
T5 sequence (P08172 whole entry): T1 sequence (whole entry)

[9] = molecular target: T1, Muscarinic acetylcholine receptor M2 (Homo sapiens); assay: Binding affinity to human muscarinic acetylcholine receptor M2 expressed in live adherent CHOK9 cells after 2 hrs by liquid scintillation counting assay; format: cell-based; details: tested as the 3H-labelled form; how it was run: as §2
[10] = molecular target: T1, Muscarinic acetylcholine receptor M2 (Homo sapiens); assay: Binding affinity to human muscarinic acetylcholine receptor M2 expressed in CHOK9 cell homogenates at Kd in presence of 500-fold excess atropine after 2 hrs by liquid scintillation counting assay relative to control; details: tested as the 3H-labelled form; how it was run: as §3
[11] = Chemical stability of the compound in PBS buffer at pH 7.4 after 48 hrs by HPLC analysis; format: physicochemical; details: pH 7.4, 48 h
How it was run: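 Compound at 100 μM final (from 10 mM stock) in PBS pH 7.4 at 22 ± 1 °C; samples taken at 0, 24 and 48 h, mixed with acetonitrile/1% aq TFA 2:8, analysed by RP-HPLC at 220 nm.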

[12] = molecular target: Muscarinic acetylcholine receptor M2 (Homo sapiens) (UniProt P08172); assay: Displacement of [3H]UNSW-MK259 from human muscarinic acetylcholine receptor M2 expressed in CHOK9 cells at <100 uM after 3 hrs by liquid scintillation counting assay
[13] = molecular target: Muscarinic acetylcholine receptor M2 (Homo sapiens) (UniProt P08172); assay: Displacement of [3H]NMS from human muscarinic acetylcholine receptor M2 expressed in CHOK9 cells at <100 uM after 3 hrs by liquid scintillation counting assay
[14] = molecular target: T1, Muscarinic acetylcholine receptor M2 (Homo sapiens)

Muscarinic acetylcholine receptor M3, sequence (P20309 whole entry): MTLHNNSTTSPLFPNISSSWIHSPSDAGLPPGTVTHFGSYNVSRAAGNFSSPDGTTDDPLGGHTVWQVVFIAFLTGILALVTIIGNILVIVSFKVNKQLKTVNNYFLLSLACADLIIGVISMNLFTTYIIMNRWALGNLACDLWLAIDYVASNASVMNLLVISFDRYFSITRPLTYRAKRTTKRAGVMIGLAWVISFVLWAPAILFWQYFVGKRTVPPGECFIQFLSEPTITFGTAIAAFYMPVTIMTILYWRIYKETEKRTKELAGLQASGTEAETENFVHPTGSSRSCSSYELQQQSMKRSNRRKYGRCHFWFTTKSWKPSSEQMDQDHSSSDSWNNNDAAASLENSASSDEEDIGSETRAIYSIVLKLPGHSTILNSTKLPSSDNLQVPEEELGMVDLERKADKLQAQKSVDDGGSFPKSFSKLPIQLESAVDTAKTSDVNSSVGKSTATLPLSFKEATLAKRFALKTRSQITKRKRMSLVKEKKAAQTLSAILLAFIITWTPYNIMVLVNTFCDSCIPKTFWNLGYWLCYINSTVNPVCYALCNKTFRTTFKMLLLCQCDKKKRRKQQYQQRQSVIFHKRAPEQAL

**Q.** With `O=C1Nc2ccccc2N(C(=O)CN2CCN(CC(=O)N3c4ccccc4NC(=O)c4ccccc43)CC2)c2ccccc21` as the compound, how does the inhibition [1] read?
**A.** Active

**Q.** With `CCC(=O)NC1CN(CCCCC2CCN(CC(=O)N3c4ccccc4NC(=O)c4ccccc43)CC2)CCN(CCCCC2CCN(CC(=O)N3c4ccccc4NC(=O)c4ccccc43)CC2)C1.O=C(O)C(F)(F)F.O=C(O)C(F)(F)F.O=C(O)C(F)(F)F.O=C(O)C(F)(F)F` as the compound, how does the Activity [2] read?
**A.** > 60%

**Q.** What about the Ki [3] of the same compound?
**A.** 3.63 nM

**Q.** What about the Bmax (disintegrations/minute) [4] of the same compound?
**A.** 4900

**Q.** And the Ki [5]?
**A.** 77.6 nM

**Q.** And the Ki [6]?
**A.** 7.08 nM

**Q.** What about the Ki [7] of the same compound?
**A.** 200 nM

**Q.** What about the Ki [8] of the same compound?
**A.** 0.708 nM

**Q.** What about the Bmax (disintegrations/minute) [9] of the same compound?
**A.** 3800

**Q.** What about the Activity [10] of the same compound?
**A.** < 15%

**Q.** And the Stability [11]?
**A.** Stable

**Q.** With `CCC(=O)NCCNC(=O)CCc1c[nH]cn1` as the compound, how does the inhibition [12] read?
**A.** inactive

**Q.** And the inhibition [13]?
**A.** inactive

**Q.** Which pKb [14] does the source give for `Cc1c(Cl)c(OCC(=O)N2CCN(C)CC2)nc2sc(C(=O)NC3CC3)c(N)c12` here?
**A.** 5.77
